Columns and labels:
[1] = Inhibition of Human immunodeficiency virus recombinant integrase 3'-processing activity expressed in Escherichia coli after 60 mins using [32P]-labeled oligonucleotide substrate by densitometric analysis
[2] = Inhibition of HIV recombinant integrase strand transfer activity expressed in Escherichia coli after 60 mins using [32P]-labeled oligonucleotide substrate by densitometric analysis; set-up: species or system Human immunodeficiency virus
[3] = tested on: Human immunodeficiency virus 1; assay: Antiviral activity against Human immunodeficiency virus 1 3B infected in human CEM-SS cells assessed as cytoprotection against virus-induced toxicity at 10 uM after 6 days by MTS assay; type: functional
How it was run: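 Single-concentration screen at 10 μM, run only on compounds with strand-transfer IC50 ≤10 μM. CPE reduction (%) and cell viability (%) assessed by MTS; AZT positive control.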

[4] = tested on: Human immunodeficiency virus 1; assay: Antiviral activity against Human immunodeficiency virus 1 3B infected in CEM-SS cells assessed as reduction in virus-induced cytopathic effect at 10 uM after 6 days; type: functional; set-up: scale not given: the % may be the effect or the level left
How it was run: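 CEM-SS cells were mixed with pre-titered HIV-1 IIIB and the compound at a single 10 μM and incubated for 6 days. Virus dose was set to give 70–95% viability loss in virus-control wells. CPE reduction (cytoprotection) and cell viability were read by MTS. Plates included cell, virus, compound-toxicity and colorimetric control wells, with AZT as positive control.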

[5] = tested on: Human immunodeficiency virus 1; assay: Antiviral activity against Human immunodeficiency virus 1 3B infected in CEM-SS cells assessed as inhibition of viral replication after 6 days; type: functional, organism-based; details: 144 h
How it was run: (§1)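 CEM-SS cells mixed with pre-titered HIV-1 IIIB (titer chosen so virus-control wells lose 70–95% viability) plus compound in dose response, incubated 6 days. Viability read by MTS; controls are cells alone, cells+virus, cells+compound and compound alone. EC50 is the concentration protecting 50% against virus-induced loss; CC50 is the concentration killing 50% of cells; TI = CC50/EC50. AZT used as positive control.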

[6] = Therapeutic index, ratio of CC50 for human CEM-SS cells to EC50 for Human immunodeficiency virus 1 3B; type: cell-based; details: read-out: TI
How it was run: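 CEM-SS cells mixed with HIV-1 IIIB and compound, incubated 6 days; virus pre-titered so control wells lose 70–95% viability. Cytoprotection (EC50) and cytotoxicity in uninfected compound-only wells (CC50) read by MTS from dose-response. TI calculated as CC50/EC50. Controls: cells only, virus only, and compound only (colorimetric). AZT served as positive control.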

[7] = tested on: CEM-SS; assay: (§2) Cytotoxicity against human CEM-SS cells infected with Human immunodeficiency virus 1 3B after 6 days by MTS assay; type: cell-based; details: cem-ss, 144 h; how it was run: as §1
[8] = tested on: Human immunodeficiency virus 1; assay: Fold resistance, ratio for Human immunodeficiency virus 1 NL4-3 reverse transcriptase K103N mutant to wild-type Human immunodeficiency virus 1 NL4-3 reverse transcriptase
How it was run: (§3)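 HIV-1 NL4-3 strains carrying the reverse transcriptase K103N or Y181C mutation were tested in MAGI R5 cells, with the NNRTI TNK-651 as control. Fold-resistance is the mutant/wild-type ratio.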

[9] = tested on: Human immunodeficiency virus 1; assay: Fold resistance, ratio for Human immunodeficiency virus 1 NL4-3 reverse transcriptase Y181C mutant to wild-type Human immunodeficiency virus 1 NL4-3 reverse transcriptase; how it was run: as §3
[10] = Cytotoxicity against human MT4 cells infected with raltegravir-resistant Human immunodeficiency virus 1 8070-2; type: cell-based; details: MT4 cells infected with raltegravir-resistant HIV-1 8070-2, read-out: TC50 (the source's name)
[11] = tested on: Human immunodeficiency virus 1; details: NL4-3
[12] = Cytotoxicity against human MT4 cells infected with raltegravir-resistant Human immunodeficiency virus 1 4736-2; type: cell-based; details: MT4 cells infected with raltegravir-resistant HIV-1 4736-2, read-out: TC50 (the source's name)
[13] = Cytotoxicity against human MT4 cells infected with raltegravir-resistant Human immunodeficiency virus 1 1556-1; type: cell-based; details: MT4 cells infected with raltegravir-resistant HIV-1 1556-1, read-out: TC50 (the source's name)
[14] = tested on: Human immunodeficiency virus 1; details: NL4-3; remark: listed apart in the source
[15] = tested on: Human immunodeficiency virus 1; assay: Fold resistance, ratio of EC50 for raltegravir-resistant Human immunodeficiency virus 1 1556-1 expressing integrase Y143C mutant to EC50 for raltegravir-resistant Human immunodeficiency virus 1 1556-1 expressing wild-type integrase; type: functional
[16] = tested on: Human immunodeficiency virus 1; assay: Ratio of IC50 for Human immunodeficiency virus 1 NL4-3 integrase Y143R mutant to IC50 for wild-type Human immunodeficiency virus 1 NL4-3 integrase
How it was run: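 Recombinant HIV-1 integrase (wild type or mutant) was expressed in E. coli, with 10% glycerol in all buffers. Reactions were stopped with EDTA/formamide dye. IC50 came from a logistic nonlinear fit; the ratio is IC50 mutant/WT from two independent experiments.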

[17] = as §2; type: cell-based; details: CEM-SS cells infected with HIV-1 3B, read-out: TC50; how it was run: as §1

SMILES	IC50 [1] [µM]	IC50 [2] [µM]	Activity [3] [%]	other results
CC(C)c1c(Cc2ccccc2)n(Cc2ccccc2)c(=O)n(O)c1=O	> 111	28		
CC(C)c1c(Cc2ccccc2)n(COCc2ccc(F)cc2)c(=O)n(C)c1=O	> 111	> 111		
CC(C)c1c(Cc2ccccc2)n(CCCc2ccc(F)cc2)c(=O)n(O)c1=O	> 111	0.44	97	Activity [4]: 12%
Cc1cn(Cc2ccccc2)c(=O)n(O)c1=O	> 111	> 111		
CC(C)c1c(Cc2ccccc2)n(COCc2ccc(F)cc2F)c(=O)n(O)c1=O	> 111	4.8	100	EC50 [5]: 2.1 µM; selectivity ratio [6]: > 47; CC50 [7]: > 100 µM
CC(C)c1c(Cc2ccccc2)n(CCc2ccc(F)cc2)c(=O)n(O)c1=O	> 111	46		
CC(C)c1c(Cc2ccccc2)n(COCCCc2ccc(F)cc2)c(=O)n(O)c1=O	> 111	3.2	92	Activity [4]: 30%
CCc1c(Cc2ccccc2)n(COCc2ccccc2)c(=O)n(O)c1=O	> 111	8.2		
CC(C)c1c(Cc2ccc(F)cc2)n(Cc2ccc(F)cc2)c(=O)n(O)c1=O	> 111	73		
CCc1c(Cc2ccccc2)n(Cc2ccccc2)c(=O)n(O)c1=O	> 111	> 111		
CCc1c(Cc2ccccc2)n(Cc2ccc(F)cc2)c(=O)n(O)c1=O	> 111	24		
CC(C)c1c(Cc2ccccc2)n(CCCCc2ccc(F)cc2)c(=O)n(O)c1=O	> 111	0.56	94	Activity [4]: 6%
CC(C)c1c(Cc2ccccc2)n(COCCCCc2ccc(F)cc2)c(=O)n(O)c1=O	> 111	4.5	88	Activity [4]: 12%
CCc1c(Cc2ccccc2)c(=O)[nH]c(=O)n1COCc1ccc(F)cc1			92	Activity [4]: 10%
O=c1c2ccccc2n(Cc2ccc(F)cc2)c(=O)n1O	> 111			
CC(C)c1c(Cc2ccccc2)n(COCc2ccc(F)cc2)c(=O)n(O)c1=O				Ratio [8]: 16; Ratio [9]: 48

SMILES	IC50 [1] [µM]	IC50 [2] [µM]	Activity [3] [%]	other results
CC(C)c1c(Cc2ccc(F)cc2)n(COCc2ccccc2)c(=O)n(O)c1=O	> 111	7.3	100	EC50 [5]: 1.1 µM; selectivity ratio [6]: > 18; CC50 [7]: > 20 µM
Cc1cn(COCc2ccccc2)c(=O)n(O)c1=O	> 111	75		
CCc1c(Cc2ccccc2)c(=O)n(O)c(=O)n1COCc1ccccc1	> 111	36		
O=c1c2ccccc2n(Cc2ccccc2)c(=O)n1O	> 111			
CC(C)c1c(Cc2ccccc2)n(Cc2ccc(F)cc2)c(=O)n(O)c1=O	> 111	22		
CC(C)c1c(Cc2ccccc2)n(COCc2ccc(F)cc2)c(=O)[nH]c1=O	> 111	> 111		
CCc1c(Cc2ccccc2)c(=O)[nH]c(=O)n1COCc1ccccc1			100	Activity [4]: 48%
CC(C)c1c(Cc2ccccc2)n(COCc2cccc(Cl)c2F)c(=O)n(O)c1=O	> 111	2.3	100	CC50 [10]: 2 µM; EC50 [5]: 0.95 µM; selectivity ratio [6]: > 105; Ratio IC50 [11]: 5; CC50 [12]: 2 µM; CC50 [13]: 2 µM; Ratio IC50 [14]: 14; Ratio EC50 [15]: >1.7; Ratio IC50 [16]: 5; CC50 at 144 h [17]: > 100 µM
Cc1cn(Cc2ccc(F)cc2)c(=O)n(O)c1=O	> 111	> 111		
COn1c(=O)c(C(C)C)c(Cc2ccccc2)n(COCc2ccc(F)cc2)c1=O	> 111	> 111		
Cc1nnc(C(=O)NC(C)(C)c2nc(C(=O)NCc3ccc(F)cc3)c(O)c(=O)n2C)o1 [RALTEGRAVIR]				Ratio IC50 [11]: 8; Ratio IC50 [14]: 139; Ratio EC50 [15]: >855; Ratio IC50 [16]: 24
CC(C)c1c(Cc2ccc(F)cc2)n(COCc2ccc(F)cc2)c(=O)n(O)c1=O	> 111	5.5		
CC(C)c1c(Cc2ccc(F)cc2)n(Cc2ccccc2)c(=O)n(O)c1=O	> 111	32		
CCc1c(Cc2ccccc2)c(=O)n(O)c(=O)n1COCc1ccc(F)cc1	> 111	11		
CC(C)c1c(Cc2ccccc2)n(COCCc2ccc(F)cc2)c(=O)n(O)c1=O	> 111	1.6	83	Activity [4]: 27%
